The values that follow come from ChEMBL document CHEMBL1142312, “Anti-Plasmodium activity of tetrazolium salts” (Bioorg Med Chem, 2008).

For one data set, the system named is Plasmodium falciparum. The experiment in a line: Antimalarial activity against Plasmodium falciparum in LDH reporter assay. It counts as functional, organism-based. The conditions noted are these: Plasmodium falciparum. In short, it runs like this:
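P. falciparum line ItG cultured in O+ human erythrocytes in RPMI-1640 with 10% human serum and 50 μM hypoxanthine. Twofold serial dilutions from 10 mg/mL DMSO stock, 2% hematocrit, 2% parasitemia. Incubated 72 h at 37 °C under 95% N2/3% CO2/2% O2. Parasite LDH assay read at 650 nm after 1 h. IC50 by non-linear regression, mean ± SE of four determinations.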

The nature of data set [1]: Toxicity in CHO cells. The class given is cell-based, Cricetulus griseus. The conditions noted are these: Chinese hamster (Cricetulus griseus), CHO cells. In short, it runs like this:
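CHO cells grown to 50% confluency in RPMI-1640 with 10% fetal calf serum, 25 mM Hepes and gentamicin. Serial dilutions made from a 10 mg/mL DMSO stock; DMSO-only controls. After 48 h, MTT (10 mg/mL in medium) added for 1 h, then DMSO added and absorbance read at 650 nm. IC50 by non-linear regression of dose–response; mean ± SE of four determinations.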

Data set [2] is described as follows: Ratio of IC50 for CHO cells to IC50 for Plasmodium falciparum. The class given is functional.

With `Brc1cccc(-[n+]2nc(-c3ccc(OCc4ccccc4)cc3)nn2-c2ccccc2)c1.[Cl-]`, the values for the IC50 (in the data set on Plasmodium falciparum; in data set [1]) were 0.4 µM and 8.1 µM, respectively. The “Ratio IC50” value in data set [2] was determined as 20.3.
`Clc1cccc(-n2nc(-c3ccccc3)n[n+]2-c2cccc(Cl)c2)c1.[Cl-]`: the IC50 worked out at 0.5 µM in the data set on Plasmodium falciparum and 36 µM in data set [1]. Also, the “Ratio IC50” value in data set [2] was 72.
Taken in the same sequence, the figures for `[Cl-].c1ccc(-n2nc(C3CCCCC3)n[n+]2-c2ccccc2)cc1` were 6.2 µM, 25 µM and 4.
For `[Cl-].c1ccc(-c2nn(-c3ccccc3)[n+](-c3ccccc3)n2)cc1` [TETRAZOLIUM RED] the same measures were 0.3 µM, 71 µM and 236.7.
For `Fc1ccc(-[n+]2nc(-c3ccccc3)nn2-c2ccccc2)cc1.[Cl-]`, the IC50 with Plasmodium falciparum was determined as 0.93 µM; in data set [1], 39 µM. Besides, in data set [2], the “Ratio IC50” value worked out at 41.9.
With `Clc1cccc(-c2nn(-c3ccc(OCc4ccccc4)cc3)[n+](-c3ccccc3)n2)c1.[Cl-]`, the IC50 is 0.41 µM with Plasmodium falciparum and 38 µM in data set [1]. Also, the “Ratio IC50” value in data set [2] is reported as 92.7.
For `[Cl-].c1ccc(COc2ccc(-n3nc(-c4ccc(-c5ccccc5)cc4)n[n+]3-c3ccccc3)cc2)cc1` the same measures were 0.261 µM, 1.7 µM and 6.5.
`O=[N+]([O-])c1ccc(-[n+]2nc(-c3ccc(Br)cc3)nn2-c2ccccc2)cc1.[Cl-]`: the results for the IC50 (with Plasmodium falciparum; in data set [1]) were 10 µM and 7 µM, respectively. Also, in data set [2], the “Ratio IC50” value was 0.7.
For the compound `COc1ccc(-n2nc(-c3ccc(-c4ccccc4)cc3)n[n+]2-c2ccc(F)cc2)cc1.[Cl-]`, the values for the half-inhibitory concentration (IC50) (in the data set with Plasmodium falciparum; in data set [1]) were 1.7 µM and 19 µM, respectively. In addition, in data set [2], the “Ratio IC50” value was 11.2.
Regarding `Fc1cccc(-[n+]2nc(-c3ccccc3)nn2-c2ccccc2)c1.[Cl-]`, the IC50 with Plasmodium falciparum was 2.2 µM; in data set [1], 36 µM. In addition, in data set [2], the “Ratio IC50” value was determined as 16.4.
As to `COc1cc(-c2nn(-c3ccccc3)[n+](-c3ccc([N+](=O)[O-])cc3)n2)cc(OC)c1OC(C)=O.[Cl-]`, the IC50 was 7.3 µM with Plasmodium falciparum and 19 µM in data set [1]. Besides, the “Ratio IC50” value in data set [2] is on record as 2.6.
For `Brc1cccc(-[n+]2nc(-c3ccccc3)nn2-c2ccccc2)c1.[Cl-]` the same measures were 0.6 µM, 6.4 µM and 10.7.
For `Fc1cccc(-[n+]2nc(-c3ccc(-c4ccccc4)cc3)nn2-c2ccccc2)c1.[Cl-]` the same measures were 0.26 µM, 4.9 µM and 18.8.
Turning to `COc1cc(-c2nn(-c3ccccc3)[n+](-c3cccc(Cl)c3)n2)ccc1OCc1ccccc1.[Cl-]`, the IC50 with Plasmodium falciparum turned out to be 0.69 µM; in data set [1], 8 µM. The “Ratio IC50” value in data set [2] came out at 11.6.
Taken in the same sequence, the figures for `COc1ccc(-n2nc(-c3ccc(OCc4ccccc4)cc3)n[n+]2-c2ccccc2)cc1.[Cl-]` were 0.32 µM, 9 µM and 28.1.
For `Fc1ccc(-[n+]2nc(-c3cccc4ccccc34)nn2-c2ccccc2)cc1.[Cl-]` the same measures were 0.83 µM, 32 µM and 38.6.
Taken in the same sequence, the figures for `Fc1ccc(-[n+]2nc(-c3ccc(-c4ccccc4)cc3)nn2-c2ccccc2)cc1.[Cl-]` were 0.81 µM, 4.1 µM and 5.1.
`O=[N+]([O-])c1ccc(-c2nn(-c3ccccc3)[n+](-c3ccccc3)n2)cc1.[Cl-]`: the IC50 in the data set with Plasmodium falciparum is 14 µM; in data set [1], 31 µM. For the same compound, the “Ratio IC50” value in data set [2] is listed as 2.2.
For `COc1ccc(-n2nc(-c3ccc(OCc4ccccc4)cc3)n[n+]2-c2cccc(Cl)c2)cc1.[Cl-]` the same measures were 0.29 µM, 16 µM and 55.2.
Turning to `[Cl-].c1ccc(COc2ccc(-c3nn(-c4ccc(OCc5ccccc5)cc4)[n+](-c4ccccc4)n3)cc2)cc1`, the IC50 in the data set on Plasmodium falciparum was determined as 0.23 µM; in data set [1], 0.96 µM. In addition, in data set [2], the “Ratio IC50” value came out at 4.2.
As to `[Cl-].c1ccc(-c2ccc(-n3nc(-c4cccc5ccccc45)n[n+]3-c3ccccc3)cc2)cc1`, the IC50 was 2.9 µM in the data set on Plasmodium falciparum and 9 µM in data set [1]. For the same compound, the “Ratio IC50” value in data set [2] was determined as 3.1.
Taken in the same sequence, the figures for `[Cl-].c1ccc(-c2ccc(-c3nn(-c4ccccc4)[n+](-c4ccccc4)n3)cc2)cc1` were 0.23 µM, 7 µM and 30.4.
Taken in the same sequence, the figures for `Fc1ccccc1-[n+]1nc(-c2ccc(-c3ccccc3)cc2)nn1-c1ccccc1.[Cl-]` were 0.36 µM, 8 µM and 22.2.
Consider `O=[N+]([O-])c1ccc(-n2nc(-c3ccccc3)n[n+]2-c2ccc(I)cc2)cc1.[Cl-]` [IODONITROTETRAZOLIUM CHLORIDE], for which the half-inhibitory concentration (IC50) with Plasmodium falciparum is 81 µM; in data set [1] it was 49 µM. Moreover, the “Ratio IC50” value in data set [2] came to 0.6.
For `Clc1ccc(-[n+]2nc(-c3ccccc3)nn2-c2ccccc2)cc1.[Cl-]` the same measures were 0.63 µM, 39 µM and 61.9.
As to `COc1ccc(-n2nc(-c3ccc(-c4ccccc4)cc3)n[n+]2-c2ccc(Cl)cc2)cc1.[Cl-]`, the IC50 amounted to 0.4 µM in the data set with Plasmodium falciparum and 12 µM in data set [1]. Further, the “Ratio IC50” value in data set [2] is 30.
`COc1cc(-c2ccc(-n3nc(-c4ccccc4)n[n+]3-c3ccccc3)c(OC)c2)ccc1-n1nc(-c2ccccc2)n[n+]1-c1ccccc1` [TETRAZOLIUM BLUE CHLORIDE]: the results for the IC50 (with Plasmodium falciparum; in data set [1]) were 3.8 µM and > 100 µM, respectively.
As for `Clc1cccc(-[n+]2nc(-c3ccccc3)nn2-c2ccccc2)c1.[Cl-]`, the results for the IC50 (in the data set on Plasmodium falciparum; in data set [1]) were 0.84 µM and 6.3 µM, respectively. Also, in data set [2], the “Ratio IC50” value is on record as 7.5.
`[Cl-].c1ccc(COc2ccc(-c3nn(-c4ccccc4)[n+](-c4ccccc4)n3)cc2)cc1`: the results for the IC50 (with Plasmodium falciparum; in data set [1]) were 0.103 µM and 4.2 µM, respectively. Moreover, in data set [2], the “Ratio IC50” value turned out to be 40.8.
Taken in the same sequence, the figures for `CCCCCCc1nn(-c2ccccc2)[n+](-c2ccccc2)n1.[Br-]` were 3.4 µM, 21 µM and 6.2.
Consider `Clc1ccc(-[n+]2nc(-c3ccc(-c4ccccc4)cc3)nn2-c2ccccc2)cc1.[Cl-]`, for which the values for the IC50 (in the data set on Plasmodium falciparum; in data set [1]) were 0.41 µM and 16 µM, respectively. For the same compound, the “Ratio IC50” value in data set [2] is given as 39.
For `COc1ccc(-c2nn(-c3ccccc3)[n+](-c3ccc([N+](=O)[O-])cc3)n2)cc1.[Cl-]` the same measures were 3.7 µM, 6 µM and 1.6.
In the case of `Clc1cccc(-[n+]2nc(-c3ccc(-c4ccccc4)cc3)nn2-c2ccccc2)c1.[Cl-]`, the results for the concentration for half-maximal inhibition (IC50) (with Plasmodium falciparum; in data set [1]) were 0.115 µM and 10 µM, respectively. Moreover, the “Ratio IC50” value in data set [2] worked out at 87.
Take `CC(C)c1nn(-c2ccccc2)[n+](-c2ccccc2)n1.[Br-]`: the IC50 is 102 µM in the data set with Plasmodium falciparum and 377 µM in data set [1]. Besides, the “Ratio IC50” value in data set [2] is on record as 3.7.
With `[Cl-].c1ccc(COc2ccc(-n3nc(-c4ccccc4)n[n+]3-c3ccccc3)cc2)cc1`, the figures for the IC50 (in the data set on Plasmodium falciparum; in data set [1]) were 0.2 µM and 37 µM, respectively. Also, in data set [2], the “Ratio IC50” value was found to be 185.
Regarding `[Cl-].[Cl-].c1ccc(-c2nn(-c3ccccc3)[n+](-c3ccc(-c4ccc(-[n+]5nc(-c6ccccc6)nn5-c5ccccc5)cc4)cc3)n2)cc1` [NEOTETRAZOLIUM CHLORIDE], the results for the half-maximal inhibitory concentration (IC50) (with Plasmodium falciparum; in data set [1]) were 0.35 µM and 11 µM, respectively. Moreover, the “Ratio IC50” value in data set [2] amounted to 31.4.
Taken in the same sequence, the figures for `Fc1ccccc1-[n+]1nc(-c2ccccc2)nn1-c1ccccc1.[Cl-]` were 0.39 µM, 44 µM and 112.8.
On to `Clc1ccc(-[n+]2nc(-c3ccc(OCc4ccccc4)cc3)nn2-c2ccccc2)cc1.[Cl-]`, for which the figures for the IC50 (in the data set on Plasmodium falciparum; in data set [1]) were 1.14 µM and 4.6 µM, respectively. The “Ratio IC50” value in data set [2] was found to be 4.
Taken in the same sequence, the figures for `COc1cc(-c2nn(-c3ccccc3)[n+](-c3ccc(Cl)cc3)n2)ccc1OCc1ccccc1.[Cl-]` were 3.8 µM, 32 µM and 8.4.
For `CCCCCCCCCCCOc1ccc(-c2nn(-c3ccccc3)[n+](-c3ccccc3)n2)cc1.[Cl-]` the same measures were 4 µM, 0.4 µM and 0.1.
As for `COc1ccc(-n2nc(-c3ccccc3)n[n+]2-c2ccccc2)cc1.[Cl-]`, the IC50 worked out at 0.8 µM in the data set with Plasmodium falciparum and 6.5 µM in data set [1]. Also, in data set [2], the “Ratio IC50” value is listed as 8.1.
On to `[Cl-].c1ccc(-n2nc(-c3cccc4ccccc34)n[n+]2-c2ccccc2)cc1`, for which the IC50 in the data set on Plasmodium falciparum came to 0.35 µM; in data set [1], 2.4 µM. The “Ratio IC50” value in data set [2] is reported as 6.9.
With `COc1ccc(-[n+]2nc(-c3ccc(-c4ccccc4)cc3)nn2-c2ccccc2)cc1.[Cl-]`, the IC50 in the data set on Plasmodium falciparum worked out at 0.43 µM; in data set [1] it was 19 µM. Besides, the “Ratio IC50” value in data set [2] worked out at 44.2.
Taken in the same sequence, the figures for `Fc1ccc(-[n+]2nc(-c3ccc(OCc4ccccc4)cc3)nn2-c2ccccc2)cc1.[Cl-]` were 0.47 µM, 16 µM and 34.
The compound `COc1cc(-c2ccc(-n3nc(-c4ccc([N+](=O)[O-])cc4)n[n+]3-c3ccc([N+](=O)[O-])cc3)c(OC)c2)ccc1-n1nc(-c2ccc([N+](=O)[O-])cc2)n[n+]1-c1ccc([N+](=O)[O-])cc1` showed an IC50 in data set [1] of 1.3 µM.
